Compound activity: PubChem, several laboratories
FAS-TE inh = FAS thioesterase (human) inhibition; recombinant FAS-TE, OMFH fluorogenic substrate, fluorescence endpoint; hit rate 0.67% among 360,000; P49327; inhibition, % at 15 µM; AID 602261;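 active = compounds whose normalised, plate-corrected inhibition of enzyme fluorescence in the single-dose primary screen is 50% or more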
Arrestin-AP2 inh = blocks beta-arrestin peptide binding to AP2 adaptin; FITC-arrestin peptide / GST-AP2 beads, flow cytometry; AP2 beta2 appendage carries R879A mutation; inhibition, % at 10 µM; hit rate 0.31% among 340,000; AID 504490;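 active = inhibition above a set limit, near 3 SD of compounds lacking own fluorescence, cut at about 54% in these data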
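Material – GST-tagged AP2 beta2-adaptin appendage (R879A) on 4 µm glutathione beads · Probe or stimulus – fluorescein-tagged arrestin peptide at 50 nM final · Timing – 12 min plus 1 h, RT · Detection – bead flow cytometry, FITC channel · Read-out basis – inhibition as reduced fluorescein signal on beads, percent · Medium – PBS plus Tween 20 (0.05%) and BSA (0.1%)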
iPSC survival up = enhancers of human iPSC single-cell survival. hiPSC single-cell survival, ATPlite luminescence; 100% = ROCK inhibitor wells, 0% = DMSO. survival enhancement, % at 20 µM. hit rate 0.044% among 360,000; in the data active = survival enhancement above about 18%;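 note: cells exposed to compounds for 16 hours before the ATP read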
SENP1 inh = blocks the human SENP1 SUMO protease catalytic domain; Q9P0U3; recombinant SENP1 catalytic domain, CyPet-SUMO1-YPet FRET cleavage; inhibition, % at 10 µM; hit rate 0.21% among 360,000;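 active = inhibition at least 30% at 10 µM, raw YFP signal under a set limit, fluorescence ratio 0.5 to 1.5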
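system = hSENP1 catalytic domain, recombinant | reagent = SFCypet-SUMO1-SFYpet substrate at 25 nM | doses = one dose per compound, 10 µM, 0.5% DMSO | incubation = enzyme reaction for 50 min at room temperature, dark | measured by = FRET, CFP and YFP emission | controls = no-enzyme low, enzyme-DMSO high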
NR3A LBD binder = modulators (binders) of human NR3A ligand-binding domain; NR3A LBD differential scanning fluorimetry, Tm shift; 0% = protein alone, 100% = glycine-bound protein; Tm shift relative to glycine control, % at 25 µM; hit rate 2.5% among 340,000; AID 1259313;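 active = melting temperature shift of at least 10% of the positive control shift, at one fixed dose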
Cardio protect = protects H9c2 cardiomyocytes from peroxide injury; hit rate 0.63% among 360,000; H2O2 injury protection, ATPLite, 2 h; AID 588492; protection from H2O2 cell death, % at 20 µM;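 active = compounds giving at least 50% protection of heart cells from peroxide-induced death in the single-dose screen, raw or plate-pattern-corrected value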
FAS-TE conf = FAS thioesterase (human) inhibition, confirmation. shares compounds with FAS-TE inh. hit rate 45% among 2,300. inhibition, % at 15 µM. recombinant FAS-TE, OMFH fluorogenic substrate, fluorescence;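 active = compounds inhibiting the enzyme by at least 50% at 15 µM in any one of the replicates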
Hits are given with their value; n = inactive; x = no result shown. A selection: hits, their analogues and other compounds. The true share with any hit is near 4%.

SMILES | FAS-TE inh | Arrestin-AP2 inh | iPSC survival up | SENP1 inh | NR3A LBD binder | Cardio protect | FAS-TE conf
COc1cc(C(=O)NC(=S)Nc2ccccc2[N+](=O)[O-])cc(OC)c1OC | 65 | n | n | n | n | n | n
Cc1ccc2c(=O)n3c(nc2c1)C(Cc1ccccc1)NC(=O)c1cc2ccccc2cc1-3 (centres undefined) | 76 | x | n | n | x | n | n
CCN1C(=O)[C@H]2[C@@H](c3ccc(-c4ccc5c(c4)OCO5)cc3)N[C@@](Cc3ccccc3)(C(=O)OC)[C@H]2C1=O | 67 | n | n | n | n | n | n
O=C1[C@@H]2[C@@H](CN3CN(c4ccccc4)N=C(c4ccccc4)[C@@]23c2ccccc2)C(=O)N1c1ccccc1 | 57 | n | n | n | n | n | n
C#CCOCCOCCOCCNc1nc(N2CCN(C(=O)CCCCCCCCCCNC(=O)[C@@H](CCC(=O)O)n3cc(CCCCCN)nn3)CC2)nc(N2CCN(C(=O)CCCCCCCCCCNC(=O)[C@H](CCCCN)n3cc(C[C@@H](C)CC)nn3)CC2)n1 | n | n | n | n | n | n | x
CC1(C)OC(=O)C2=C(C[C@@H](CCc3ccccc3)O[C@H]2C2CCCC2)O1 | n | x | n | n | x | x | x
CC(C)(C)c1ccc(COC(=O)Nc2ccc(F)cc2)cc1 | n | n | n | n | n | n | x
Cc1cc(C)c2c(N)c(C(=O)N/N=C/c3ccccc3)sc2n1 | n | n | n | n | n | n | x
Cc1csc(NC(=O)C2CCN(S(=O)(=O)c3ccc4c(c3)oc(=O)n4C)CC2)n1 | 59 | n | n | n | n | n | 68
CCOC(=O)c1ccc(-c2c(-c3ccc(OC)cc3)oc(=O)c3cc(OC)c(OC)cc23)cc1F | 58 | n | n | n | n | n | n
CCN1C(=O)[C@H]2[C@@H](c3ccc(-c4ccc(Cl)c(Cl)c4)c(OC)c3)N[C@@](Cc3ccccc3)(C(=O)OC)[C@H]2C1=O | 70 | n | n | n | n | n | n
O=C(O)C1C=CCC(C(=O)O)C1 (centres undefined) | n | x | n | n | x | n | x
COc1ccccc1CNC(=O)COc1cc(O)c2c(c1)OC(C)(C)CC2=O | n | x | n | n | x | n | x
O=C(N/N=C\c1ccc([N+](=O)[O-])o1)c1cncc(Br)c1 | n | n | n | n | n | n | x
O=C(c1ccoc1)N1CCC2(CC1)Oc1ccc(F)cc1C(=O)C21CC(c2ccc(Cl)cc2)=NO1 (centres undefined) | 74 | n | n | n | n | n | n
CC(NC(=O)C(C(=O)c1cccc([N+](=O)[O-])c1)n1cc(Cl)ccc1=O)c1ccccc1 (centres undefined) | 59 | n | n | n | n | n | 65
O=C(NNc1cccc([N+](=O)[O-])c1)/C(=C\c1cccnc1)NC(=O)c1ccccc1 | 66 | n | n | n | n | n | 65
COc1ccc(CN(CCC(c2ccccc2)c2ccc(OC(C)C)cc2)C(=O)CCl)cc1OC (centres undefined) | 52 | n | n | n | n | n | n
COc1cc(F)ccc1-c1csc(C(C)(NC(C)=O)c2ccccc2)n1 (centres undefined) | n | x | n | n | x | n | x
COc1cc2nc3n(c(=O)c2cc1OC)-c1cc2ccccc2cc1C(=O)NC3Cc1ccccc1 (centres undefined) | 53 | x | n | n | x | n | n
COC(=O)c1cc(C(=O)OCC(=O)NC2CCCCCCC2)cc([N+](=O)[O-])c1 | 70 | n | n | n | n | n | 37
COC(=O)c1cc(C(=O)Nc2nnc(CC(C)(C)C)s2)cc([N+](=O)[O-])c1 | 52 | n | n | n | n | n | 59
Cc1cccc2cc(CN(Cc3cccs3)S(=O)(=O)c3ccc4c(c3)OCCO4)c(=O)[nH]c12 | 73 | n | n | n | n | n | n
COc1cc(NCC2COc3c(ccc(OC)c3OC)C2=O)c([N+](=O)[O-])cc1OC (centres undefined) | n | x | n | n | x | n | x
COc1ccc([N+](=O)[O-])cc1NC(=O)Nc1ccccc1 | 58 | n | n | n | n | n | 62
SMILES | FAS-TE inh | Arrestin-AP2 inh | iPSC survival up | SENP1 inh | NR3A LBD binder | Cardio protect | FAS-TE conf
COc1ccccc1-c1noc2c1C(=O)NCC2 | n | x | n | n | x | n | x
O=[N+]([O-])c1c(NCCCO)cc(Sc2ccc(Cl)cc2)c2nonc12 | 61 | n | n | n | n | n | 49
O=C(COC(=O)c1cc([N+](=O)[O-])ccc1N1CCOCC1)Nc1c(Cl)cccc1C(F)(F)F | 65 | n | n | n | n | n | 62
Cc1nc2c(OCc3ccc(Cl)cc3)cccn2c1N(C)C(=O)CCC1CCCC1 | n | x | n | n | x | n | x
O=C(CCc1nc2ccccc2c(=O)[nH]1)Nc1cccc(S(=O)(=O)N2CCCCC2)c1 | n | n | n | n | n | n | x
COc1ccc([N+](=O)[O-])cc1NC(=O)c1ccc(CN(c2ccc(C)c(C)c2)S(C)(=O)=O)cc1 | 68 | n | n | n | n | n | n
CCN(CC(=O)Nc1cccc(C(C)=O)c1)S(=O)(=O)c1ccc(OC)cc1 | n | n | n | n | n | n | x
CC(=NCc1ccccc1)c1ccc(O)cc1O | n | x | n | n | x | n | x
CCc1nc2ccc(C(=O)N(C)CCCN(C)C)cn2c1N(C)Cc1cc2ccccc2s1 | n | x | n | n | x | n | x
COC(=O)c1ccc(CNC(=O)/C=C/c2cc([N+](=O)[O-])ccc2OC(F)F)cc1 | 83 | n | n | n | n | n | 81
Cc1ccc(NC(=O)CCNS(=O)(=O)c2cc(Br)cnc2N)cc1Cl | 63 | n | n | n | 30 | n | 44
C[C@H](CO)N1C[C@H](C)[C@H](CN(C)Cc2cccc(F)c2)Oc2ncc(Br)cc2C1=O | n | x | n | n | x | n | x
O=C(Cc1ccc(F)cc1)Nc1ccc(Cl)cn1 | n | n | n | n | n | n | x
CSc1ccc(COC(=O)c2cc([N+](=O)[O-])ccc2N2CCOCC2)cc1 | 66 | n | n | n | n | n | 57
O=C(COC(=O)c1cc([N+](=O)[O-])ccc1Cl)NC1CCCC1 | 80 | n | n | n | n | n | 87
COc1ccccc1/C=N/NC(=O)CSc1ccc2ccccc2n1 | n | n | n | n | n | n | x
COc1ccc(C(=O)Nc2ccc(NC(=O)C3CC3)cn2)cc1 | n | n | n | n | n | n | x
Fc1c(F)c(F)c(N/N=C/c2c[nH]c3ccccc23)c(F)c1F | 51 | n | n | n | 76 | n | 58
CCOC(=O)N1CCc2c(sc(NC(=O)CCS(=O)(=O)c3ccccc3)c2C(N)=O)C1 | n | n | n | n | n | n | x
